Screening data from PubChem.
The sample as a whole holds a higher share of hits than the screen did.
CHOP inh: inhibitors of CHOP induction in ER stress response; CHO-K1 CHOP-promoter luciferase, tunicamycin-induced, 15-18 h; inhibition, % at 10 µM; 3.8% of 220,000 active;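 active = compounds that reduced the stress-induced luciferase reporter signal by more than about 70% of percent inhibition, limit read from the data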;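 note: 0% = tunicamycin plus vehicle and 100% = wells without tunicamycin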
UPR CHOP act: apoptotic UPR (CHOP) activation; CHO-CHOP luciferase reporter, luminescence; percent of tunicamycin response over DMSO baseline; activation, % at 10 µM; 0.34% of 330,000 active;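 active = at 10 µM dose, activation of 40% or more, normalized to positive control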;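 note: 100% = tunicamycin at 10 µg/mL and 0% = DMSO alone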
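System: CHO CHOP reporter cells. Amount: 500 cells per well. Buffer or medium: F12 medium, 10% FBS. Compound dosing: one dose, 10 µM in 0.5% DMSO. Incubation: 6 h compound exposure at 37 °C after overnight seeding. Technique: Steady-Glo luciferase luminescence. Benchmarks: tunicamycin and DMSO controls.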
hiPSC survival: enhancers of human iPSC single-cell survival; hiPSC single-cell survival, ATPlite luminescence; 100% = ROCK inhibitor wells, 0% = DMSO; survival enhancement, % at 20 µM; 0.044% of 360,000 active; in the data active = survival enhancement above about 18%;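 note: cells exposed to compounds for 16 hours before the ATP read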
UPR XBP1 act: adaptive UPR (XBP1) activation; CHO-XBP1 luciferase reporter, IRE1-XBP1 UPR activation, luminescence; percent of tunicamycin response, DMSO as zero; activation, % at 20 µM; 0.33% of 330,000 active; AID 463104;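 active = versus positive control, 20 µM dose yields 30% or more activation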;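 note: 100% = tunicamycin at 10 µg/mL and 0% = DMSO only wells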
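Signal: luciferase luminescence; Assay system: CHO-XBP1 luciferase reporter cells; Amount: one thousand reporter cells per well; Dosing: 20 µM single concentration, DMSO 1%; Benchmarks: high control tunicamycin 10 µg/mL final, low control DMSO vehicle only; Schedule: 6 h compound exposure at 37 °C, 5% CO2; Evaluation: percent activation relative to tunicamycin reference.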
H9c2 protect: modulators protecting cardiomyocytes from myocardial damage | H9c2 cardiomyocytes, H2O2 injury protection, ATPLite, 2 h | AID 588492 | protection from H2O2 cell death, % at 20 µM | 0.63% of 360,000 active;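 active = compounds giving at least 50% protection of heart cells from peroxide-induced death in the single-dose screen, raw or plate-pattern-corrected value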;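 note: 0% = DMSO wells with peroxide and 100% = DMSO wells without peroxide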
* marks the source's active call; other numbers are inactive results; . = not tested or not shown.

SMILES | CHOP inh | UPR CHOP act | hiPSC survival | UPR XBP1 act | H9c2 protect
O=S1(=O)N[C@H](Cc2ccccc2)COc2cccc(N3CCSCC3)c21 | . | . | 1 | . | .
CC1=C(C(=O)N2CCCCCC2)CC(CC(=O)NCc2cccs2)C(=O)N1Cc1ccccc1 (stereo not given) | . | . | 1 | . | 1
O=S(Cc1ccc(Br)cc1)Cc1nnc(SCc2ccc(Cl)cc2)n1-c1ccccc1 (stereo not given) | 85* | 11 | -2 | 1 | -7
COc1ccc2[nH]c(C)c(CCN(Cc3cccs3)C(=S)Nc3ccccc3)c2c1 | 70* | 1 | -4 | -3 | -4
COc1ccccc1-c1cnc(C(O)c2cc(C)ccc2C)[nH]1 (stereo not given) | . | . | 4 | . | -4
O=C(CCc1nc2ccccc2c(=O)[nH]1)N1CCCc2ccccc21 | . | 2 | 0 | -4 | 67*
CCCNC(=O)C1(C)CCN(Cc2ccc(OCc3ccccc3)cc2)C1 (stereo not given) | . | . | 4 | . | -15
CCc1ccccc1N1CCN(S(=O)(=O)c2ccc(F)c(C)c2)CC1 | 74* | -2 | -3 | -1 | -16
CC(=O)c1ccc(N2CCC(c3cc(-c4ccc(Cl)cc4)n[nH]3)CC2)c([N+](=O)[O-])c1 | 61 | 8 | 1 | 6 | -13
CC(=O)Oc1ccc(/C=N/NS(=O)(=O)c2ccc(C)cc2)c(OC(C)=O)c1 | . | 1 | 0 | -7 | 2
Cc1noc(-c2ccc(Cl)cc2)c1C(=O)O/N=C(\N)c1ccc(C(C)(C)C)cc1 | 80* | 3 | 0 | -3 | -12
Cc1cc(C)cc(NC(=O)N2CCC(c3nc4ccccc4o3)CC2)c1 | 74* | 0 | -2 | -3 | 7
O/N=C(\c1ccc(Cl)cc1)c1cc2ccccc2o1 | 85* | 1 | 1 | 1 | -18
CCCN(C(=O)c1ccccc1Cc1ccccc1)C1CCS(=O)(=O)C1 (stereo not given) | . | -1 | 0 | -1 | 0
COc1ccc(-c2cc(C(=O)NCc3cccs3)no2)cc1 | -2 | 5 | 0 | 3 | -6
O=C(NCc1n[nH]c(=O)c2ccccc12)C1CC(=O)N(c2ccccc2)C1 (stereo not given) | . | -2 | 2 | -4 | 67*
Cc1cccc(N2CCN(c3ccc(N4C(=O)CCCC4=O)cc3[N+](=O)[O-])CC2)c1C | 84* | 0 | -1 | -2 | -4
O=C(N/N=C/c1cc(Cl)ccc1O)c1ccccc1Br | 49 | -1 | -1 | 1 | 77*
Cc1ccc(-c2ccc(/C=N/N3C(=O)C4C5C=CC(CC5)C4C3=O)o2)c([N+](=O)[O-])c1 (stereo not given) | 89* | 5 | 0 | 1 | -2
CCCN(C(=O)CSc1nnc(-c2ccc3c(c2)OCO3)o1)C1CCS(=O)(=O)C1 (stereo not given) | . | . | 3 | . | 3
C=CCOc1ccc(C(=O)/C=C2/C(=O)Nc3ccccc32)cc1 | . | 18 | 0 | 5 | -11
O=C(c1ccc(Br)o1)N1CCN(c2ccc3nnc(-c4ccc(F)cc4)n3n2)CC1 | 43 | -2 | 3 | 3 | 52*
C=CCSC1=NC(=O)/C(=C/c2cccs2)S1 | 81* | . | -1 | . | 7
O=c1[nH]c2cc3c(cc2cc1C(c1nnnn1C1CCCC1)N1CCCc2ccccc21)OCCO3 (stereo not given) | . | . | 0 | . | -6
CCn1c(C)cc(/C=C2\SC(=O)N(CC(=O)Nc3ccc(C)c(C)c3)C2=O)c1C | 93* | 2 | -1 | 0 | 4
SMILES | CHOP inh | UPR CHOP act | hiPSC survival | UPR XBP1 act | H9c2 protect
COCc1c(C(=O)Nc2ccc3nc(N4CCOCC4)sc3c2)oc2ccccc12 | . | 2 | 0 | -1 | 64*
Clc1ccc(CNc2ccc3nnc(-c4ccccc4)n3n2)cc1 | 66 | 2 | 1 | -1 | -2
O=C(O)c1ccc2c(c1)S(=O)(=O)c1cc(N3CCN(c4cnccn4)CC3)ccc1C2=O | . | . | 2 | . | 50*
Cc1oc2c(CN3CCCC3)c(O)ccc2c(=O)c1-c1ccc(Br)cc1 | . | 0 | -2 | -3 | 7
Cc1[nH]n2c(=O)cc(C(C)(C)C)nc2c1-c1ccccc1 | -32 | 4 | 1 | 2 | 53*
CCOC(=O)C(=CNc1ccc2c(c1)nnn2-c1ccc(Cl)cc1)C(=O)OCC | 79* | 4 | 1 | -2 | -1
COc1ccc(NC(=S)N(CCc2c(C)[nH]c3ccc(C)cc23)Cc2cccs2)cc1 | 22 | 1 | 0 | -3 | -6
CCOC(=O)c1c(N)nn(C(=O)C(C)(C)C)c1-c1ccccc1 | 94* | 1 | 5 | 1 | -9
O=c1[nH][nH]c2c1[C@@H](c1ccc(F)cc1)O[C@H](CCOCc1ccccc1)C2 | . | . | -1 | . | .
FC(F)(F)c1cccc(NC(=S)NNC(=S)Nc2cccc(C(F)(F)F)c2)c1 | -6 | 4 | . | 0 | .
O=C(NCCc1ccccc1)Nc1nnc([C@@H]2C[C@H](O)[C@@H](CO)O2)s1 | . | . | 1 | . | -1
COc1ccc(OCC(=O)Nc2nc3ccccc3[nH]2)cc1 | -27 | 5 | -2 | 6 | -24
COC(=O)[C@]1(C)N[C@H](CN(C)S(=O)(=O)c2ccc(OC(F)(F)F)cc2)[C@@H]2C(=O)N(C)C(=O)[C@@H]21 | . | -1 | 7 | -1 | 1
Cc1ccc2nc(-c3ccc(NC(=O)CN(c4ccccc4C)S(C)(=O)=O)cc3)sc2c1 | 70* | 5 | -2 | -4 | -17
CCOC(=O)N(C)c1c(CC)nc2c(OCc3ccc(F)cc3)cccn12 | . | . | -1 | . | 0
COc1ccc(O)c(C(=O)c2cnc3nc4ccccc4n3c2)c1 | 18 | . | -1 | . | 61*
CC(C)[C@H](NC(=O)c1ccccc1)C(=O)OCC(=O)/C=C1/N(C)c2ccccc2C1(C)C | 70* | 0 | 0 | 0 | -28
Cc1cc(C)cc(C(=O)NC(CC(N)=O)c2ccc(N3CCC(Cc4ccccc4)CC3)c([N+](=O)[O-])c2)c1 (stereo not given) | . | -2 | 1 | -1 | -4
CCCS(=O)(=O)NC(=O)C1(C)CCN(C(=O)c2oc3ccccc3c2C)C1 (stereo not given) | . | . | 1 | . | 6
O=C(Nc1ccc2c(c1)CCC2)c1cc(S(=O)(=O)Nc2ccc(F)cc2)c(Cl)cc1Cl | 78* | 0 | 2 | -2 | -9
CCN1CCCSC1=S | . | . | -4 | . | 1
OC(CNc1ccccc1)COc1ccc(OCC(O)CNc2ccccc2)cc1 (stereo not given) | 65 | 4 | 0 | -2 | -20
CC1=C(C(=O)N(C(C)C)C(C)C)CC(CC(=O)NCCN2CCOCC2)C(=O)N1Cc1ccc(F)cc1 (stereo not given) | . | . | -3 | . | -1
O=C(Cn1c(COc2ccc(Cl)cc2)nc2ccccc21)NCC(F)(F)F | 16 | 3 | -2 | 0 | 3
COC(=O)c1ccccc1NC(=O)CSc1n[nH]c(-c2ccco2)n1 | . | 1 | 1 | 11 | 0
CCOc1nc(Nc2ccc(OC)c(Cl)c2)nc(OCC)n1 | 83* | -2 | -2 | 0 | 18
